From paper PMC10674630 (Diabetes, Metabolic Syndrome and Obesity, 2023)
In brackets after ≈: the same amount, converted by molar mass. Entries after “also recorded” stand apart in the source; their conditions may differ. Read-outs that look alike come from different tables or passages of the source. *1 amine or outer side, *2 acyl side, *3 side chain or, on linkers, in order; H or OH if unused. Where a SMILES comes first, the peptide text is derived from it. Bridges are numbered along the chain shown (N, C = ends). [ ]: non-standard residue; d: D form. X1 = CC(C)CCCCCCCCC[C@H](CC(=O)[*:1])O[*:2]

Key:
[1] = test system: ATCC 25923; assay: Transmission electron microscopy; type: cell-based, S. aureus; conditions: 5×MIC, 1 h, control 0.05% DMSO
[2] = test system: icaA; conditions: cited from earlier work
[3] = test system: penicillinase; assay: Penicillinase inhibition assay; type: biochemical
In short: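 Penicillin K (10,000 U/mL) added at 2:1 to mixture, 1 h at 37 °C. Then 0.01 mol/L iodine for 15 min, back-titrated with 0.01 mol/L Na2S2O3 to colourless, starch indicator near endpoint. Thiosulfate consumed is inversely related to enzyme activity.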

[4] = test system: S. aureus biofilm formation; assay: Biofilm inhibition assay; type: cell-based
In short: (§1)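 Overnight cultures were diluted in TSB containing serial surfactin dilutions (1/64×MIC to 2×MIC) to 1×10^6 CFU/mL and grown in triplicate wells for 24 h at 37 °C. Wells were washed three times with PBS and stained with 0.5% crystal violet for 20 min. After air-drying, stain was solubilised in 95% ethanol for 20 min at room temperature and OD570 was read.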

[5] = test system: Gram-negative bacteria; assay: Efficacy against Gram-negative bacteria; type: cell-based; conditions: data not shown
[6] = test system: ATCC 25923; assay: Microbroth dilution MIC, ATCC 25923; type: cell-based, S. aureus; conditions: triplicate
In short: (§2)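 Surfactin was dissolved in sterile distilled water and tested by broth microdilution in MH broth. Strains were a reference strain and MALDI-TOF-identified clinical isolates from diabetic foot ulcers. MIC was the lowest concentration without visible growth. For MBC, 10 µL from clear wells was plated on MH agar for 24 h at 37 °C, and MBC was the lowest concentration giving no colonies. Tests were run in triplicate.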

[7] = test system: SA 452
[8] = test system: S. aureus biofilm; conditions: ref 28 (Liu et al), cited from earlier work
[9] = test system: ATCC 25923; assay: Bacterial growth curves, ATCC 25923; type: cell-based, S. aureus
In short: (§3)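 Cultures of ATCC 25923 and a clinical MRSA strain were diluted to 1×10^6 CFU/mL in MH broth with surfactin at 0, 1/2×MIC, MIC or 2×MIC, with an MH broth-only negative control. Tubes were shaken at 200 rpm and 35 °C for 24 h. OD600 was read at 0, 4, 8, 12 and 24 h. Runs were done in triplicate.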

[10] = test system: SA 452; assay: Bacterial growth curves, SA 452; type: cell-based, S. aureus; conditions: for Growth inhibition: 24-h exposure, 0, 1/2×MIC, MIC, 2×MIC
In short: as §3

[11] = test system: fnbB; conditions: S. aureus; cited from earlier work
[12] = test system: SA 326; assay: Microbroth dilution MIC, SA 326; type: cell-based, S. aureus; conditions: SA 326 (MRSA), triplicate
In short: as §2

[13] = test system: human red blood cells; assay: Human red blood cells hemolysis assay; type: cell-based; conditions: 1 h, 37 °C
In short: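 Whole blood from healthy human volunteers was spun at 1000×g for 5 min, and the RBCs were washed three times in PBS and resuspended in PBS. RBC suspension was mixed 1:1 with serial surfactin dilutions and incubated 1 h at 37 °C, then supernatant A570 was read. Hemolysis % was scaled between 0.1% DMSO (negative) and 0.1% Triton X-100 (positive).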

[14] = test system: standard and clinical strains of Staphylococcus aureus; assay: MIC and MBC by microbroth dilution, all selected strains; type: cell-based
In short: as §2

[15] = test system: SA 452; assay: Microbroth dilution MIC, SA 452; type: cell-based, S. aureus; conditions: SA 452 (MRSA), triplicate
In short: as §2

[16] = test system: S. aureus (ATCC 25923 and MRSA SA 452); assay: Mutant prevention / resistance selection, both strains; type: cell-based; conditions: S. aureus
In short: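 Strains were grown 24 h in MH broth, centrifuged at 4000×g for 10 min and resuspended to 1×1010 CFU/mL. […] MPC was the lowest concentration preventing colonies. MPC/MIC ratio defined the mutant selection window.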

[17] = test system: icaD; conditions: cited from earlier work
[18] = test system: fnbA; conditions: S. aureus; cited from earlier work
[19] = test system: SA 095; assay: Microbroth dilution MIC, SA 095; type: cell-based, S. aureus; conditions: SA 095 (non-MDR), triplicate
In short: as §2

[20] = test system: ATCC 25923
[21] = test system: SA 366; assay: Microbroth dilution MIC, SA 366; type: cell-based, S. aureus; conditions: SA 366 (MDR), triplicate
In short: as §2

[22] = test system: SA 452 biofilm formation; assay: Biofilm inhibition assay; type: cell-based, S. aureus
In short: as §1

[23] = test system: ATCC 25923 biofilm formation; assay: Biofilm inhibition assay; type: cell-based, S. aureus
In short: as §1

[24] = test system: sortaseA; conditions: S. aureus; cited from earlier work
[25] = 1.5 mg/mL, ref 39 (Englerová et al)

SMILES: CC(C)CCCCCCCCC[C@@H]1CC(=O)N[C@@H](CCC(=O)O)C(=O)N[C@@H](CC(C)C)C(=O)N[C@H](CC(C)C)C(=O)N[C@@H](C(C)C)C(=O)N[C@@H](CC(=O)O)C(=O)N[C@H](CC(C)C)C(=O)N[C@@H](CC(C)C)C(=O)O1 [Surfactin, surfactin] (EL[dL]VD[dL]L; linker N-C via X1 (inferred))
- Cell structure by TEM [1]: damaged structure, leading to cell lysis and death; also recorded: irregular and collapsed surfaces, content leakage, and cell death
- Downregulation of icaA expression [2, 25]: 2.82 fold
- Expression of icaA (in words) ([2]; 2×MIC, ref 28 (Liu et al)): significantly reduced the expression
- Volume of Na2S2O3 consumed (penicillinase inhibition) ([3]; […], 10,000 U/mL penicillinase, 18 h, 35 °C, penicillinase-only control 0.5 mL): 2.25 mL
- Penicillinase inhibition (in words) ([3]; iodometry): directly inhibited penicillinase activity, but not as much as the clavulanate potassium; also recorded: significantly reduced penicillinase activity
- Biofilm inhibition at 1/16×MIC (in words) ([4]; 1/16×MIC): significantly inhibited
- Biofilm inhibition (in words) ([4]; S. aureus): significantly prevented the S. aureus biofilm formation; also recorded: dose-dependent inhibitory effect on S. aureus biofilm formation; also recorded: significantly reducing biofilm production
- Efficacy against Gram-negative bacteria relative to Gram-positive [5]: less than that of Gram-positive bacteria
- MIC [6]: 512 µg/mL (≈ 494 µM)
- FICI ([7]; surfactin with ampicillin): 0.133
- Fold Change ([7]; surfactin with ampicillin): 8
- FICI ([7]; surfactin with ciprofloxacin): 2
- FICI ([7]; surfactin with erythromycin): 2
- FICI ([7]; surfactin with gentamicin): 0.25
- Fold Change ([7]; surfactin with gentamicin): 8
- FICI ([7]; surfactin with oxacillin): 0.156
- Fold Change ([7]; surfactin with oxacillin): 8
- FICI ([7]; surfactin with tetracycline): 0.133
- Fold Change ([7]; surfactin with tetracycline): 8
- Biofilm removal rate ([8]; 0.2% surfactin, 4 h): 80%
- Reduction of biofilm production ([8]; one-quarter MIC, S. aureus): 60%
- Growth inhibition ([9]; 24-h exposure, 0, 1/2×MIC, MIC, 2×MIC, OD600): inhibited the growth of ATCC 25923 and SA 452 in a dose-dependent manner
- Growth inhibition at MIC and 2×MIC ([9]; MIC and 2×MIC): almost completely inhibited
- Growth reduction at half the MIC ([9]; from 4 h, 1/2×MIC): significantly reduced from 4 h
- Growth inhibition ([10]; OD600): inhibited the growth of ATCC 25923 and SA 452 in a dose-dependent manner
- Growth inhibition ([10]; OD600, listed as surfactin): inhibited the growth of both ATCC 25923 and SA 452 in a dose-dependent manner
- Growth inhibition at MIC and 2×MIC ([10]; MIC and 2×MIC): almost completely inhibited
- Growth reduction at half the MIC ([10]; from 4 h, 1/2×MIC): significantly reduced from 4 h
- Expression of fnbB (in words) [11]: inhibit the expression
- MIC [12]: 1024 µg/mL (≈ 988 µM)
- Hemolysis at 16×MIC ([13]; 16×MIC, human RBC): > 5%
- Hemolysis below 16×MIC ([13]; all concentrations less than 16×MIC, human RBC): no hemolysis was observed
- Concentration at which hemolytic activity (hemolysis > 5%) occurred ([13]; human RBC in PBS, A570, Triton X-100 positive control): 16 ×MIC
- Cytotoxicity to RBCs (in words) ([13]; human RBC): limited toxicity on human red blood cells; also recorded: extremely low cytotoxicity to RBCs; also recorded: very low cytotoxicity to erythrocytes
- Antibacterial activity (in words) ([14]; S. aureus from DFUs (non-MDR, MDR, MRSA) and ATCC 25923): antibacterial and bactericidal activity against S. aureus strains; also recorded: effectively inhibited the growth of S. aureus
- Difference in MICs between strains with different resistance patterns ([14]; non-MDR, MDR, MRSA, ATCC 25923): no significant difference in MICs
- MIC [15]: 512 µg/mL (≈ 494 µM)
- In vitro resistance development [16]: In vitro resistance was not readily produced
- Downregulation of icaD expression [17, 25]: 1.85 fold
- Expression of icaD (in words) ([17]; 2×MIC, ref 28 (Liu et al)): significantly reduced the expression
- Expression of fnbA (in words) [18]: inhibit the expression
- MIC [19]: 512 µg/mL (≈ 494 µM)
- FICI ([20]; surfactin with ampicillin): 0.5
- Fold Change ([20]; surfactin with ciprofloxacin): 2
- Fold Change ([20]; surfactin with erythromycin): 8
- FICI ([20]; surfactin with oxacillin): 0.25
- Fold Change ([20]; surfactin with oxacillin): 8
- FICI ([20]; surfactin with tetracycline): 0.188
- Fold Change ([20]; surfactin with tetracycline): 8
- MIC [21]: 512 µg/mL (≈ 494 µM)
- MRSA biofilm inhibition at 2×MIC (in words) ([22]; MRSA, 2×MIC): almost completely inhibited
- Biofilm inhibition, dose dependence ([22]; SA 452, 1/64×MIC to 2×MIC): dose-dependent inhibitory effect
- Inhibition of biofilm formation ([22]; SA 452, 2×MIC, crystal violet, 24 h, 37°C): more than 95%
- Concentration from which biofilm inhibition starts ([22]; SA 452, crystal violet, OD570, 24 h, 37°C, TSB): 1/16
- Biofilm inhibition, dose dependence ([23]; 1/64×MIC to 2×MIC): dose-dependent inhibitory effect
- Inhibition of biofilm formation ([23]; 2×MIC, crystal violet, 24 h, 37°C): 80%
- Concentration from which biofilm inhibition starts ([23]; crystal violet, OD570, 24 h, 37°C, TSB): 1/16
- Expression of sortaseA (in words) [24]: inhibit the expression
